Results: ChEMBL document CHEMBL3856273, “Design, synthesis and biological evaluation of potential antibacterial butyrolactones” (Bioorg Med Chem, 2016)
Converted amounts (≈) assume the structure as drawn.

How the values were obtained:
Streptococcus gordonii [1] = test: Antibacterial activity against Streptococcus gordonii DL1 preincubated for 24 hrs under anaerobic condition followed by incubation in columbia petri plates for 24 hrs by broth microdilution method; format: functional
In short: (§1)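 CLSI broth microdilution in BHI. Compounds serially diluted 1:2 from 300 µg/mL; doxycycline control from 32.8 µg/mL; solvent mix also diluted. Wells inoculated with 3x10^7 CFU/mL, incubated 24 h anaerobically. MIC is the lowest clear well. Clear wells are plated on Columbia agar for 24 h; MBC is the lowest concentration killing ≥99% of inoculum.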

Streptococcus gordonii [2] = test: Bactericidal activity against Streptococcus gordonii DL1 preincubated for 24 hrs under anaerobic condition followed by incubation in columbia petri plates for 24 hrs by broth microdilution method; format: functional; in short: as §1
Streptococcus gordonii [3] = test: Antibacterial activity against Streptococcus gordonii DL1 incubated for 24 hrs under anaerobic condition by agar dilution method; format: functional; settings: DL1, 24 h
In short: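 Columbia agar with horse blood containing compound at 300, 250, 200, 150, 100, 90, 80 or 70 µg/mL. Doxycycline positive control at 1:2 dilutions from 1.31 µg/mL; DMSO + methanol and water as negative controls. 2 µl spots of 10^5 CFU/mL inoculum, anaerobic incubation 24 h. MIC taken as lowest concentration preventing growth. Done three times.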

Streptococcus gordonii [4] = test: Potency index, ratio of doxycycline MBC=>99 to compound MBC=>99 for Streptococcus gordonii DL1; format: functional
[5] = Cytotoxicity against human THP1 cells assessed as cell death at MIC after 24 hrs by LDH assay; format: toxicity, cell-based; settings: thp-1, 24 h
In short: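 THP-1 cells were grown in RPMI 1640 with 1 mM pyruvate, 10% FBS and 2 mM L-glutamine at 37 °C, 5% CO2. They were seeded at 70 000 cells/well and differentiated with PMA 10 ng/mL for 72 h. Medium was replaced with compound for 24 h, with medium-only and Triton 1% controls (Triton = 100%). LDH release was measured in supernatant with CytoTox reagent for 30 min in the dark at room temperature, then stopped, and OD was read at 490 nm. Three experiments, each in triplicate.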

[6] = Cytotoxicity against human THP1 cells assessed as cell viability at MIC after 24 hrs by MTT assay relative to control; format: toxicity, cell-based, THP-1; settings: read-out: Activity
In short: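 THP-1 grown in RPMI with pyruvate, Hepes and 10% FBS. Seeded at 70 000 cells/well and differentiated with PMA 10 ng/mL for 72 h. Medium removed, then compound at its MIC added for 24 h; Triton 1% positive control. MTT from 5 mg/mL stock for 4 h at 37 °C; acid-isopropanol solubilization; OD 595/655 nm as % of untreated. Three experiments in triplicate.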

[7] = Cytotoxicity against human Ca9-22 cells assessed as cell death at MIC after 24 hrs by LDH assay; format: toxicity, cell-based; settings: ca9-22, 24 h
In short: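 Ca9-22 gingival epithelial cells were grown in DMEM with 10% heat-inactivated FBS and 2 mM L-glutamine at 37 °C, 5% CO2, then trypsinized and seeded at 70 000 cells/well for 24 h. Compound was applied for 24 h, with medium-only and Triton 1% controls (Triton = 100% cytotoxicity). Supernatant was mixed with CytoTox reagent for 30 min in the dark at room temperature, then stopped, and OD was read at 490 nm. Three experiments, each in triplicate.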

[8] = Cytotoxicity against human Ca9-22 cells assessed as cell viability at MIC after 24 hrs by MTT assay relative to control; format: toxicity, cell-based; settings: read-out: Activity

Row | SMILES | MIC (Streptococcus gordonii [1]) | MIC (Streptococcus gordonii [3]) | MBC=>99 (Streptococcus gordonii [2]) | Ratio (Streptococcus gordonii [4]) | mortality [5] | viability at 24 h [6] | mortality [7] | viability at 24 h [8]
1 | C=C[C@H]1CC(=O)O[C@@H]1CCCCCCCCCCCCC | 75 µg/mL (≈ 255 µM) | > 300 µg/mL | 75 µg/mL (≈ 255 µM) |  |  |  |  | 
2 | CCCCCCCCCCCCC[C@@H]1C=CC(=O)O1 | 75 µg/mL (≈ 282 µM) | > 300 µg/mL | 75 µg/mL (≈ 282 µM) |  |  |  |  | 
3 | CCCCCCCCC[C@@H]1OC(=O)C(C)=C1C(=O)O | 150 µg/mL (≈ 559 µM) | 150 µg/mL (≈ 559 µM) | >300 µg/mL |  |  |  |  | 
4 | CCCCCCCCC[C@H]1OC(=O)C[C@H]1O | 150 µg/mL (≈ 657 µM) | 300 µg/mL (≈ 1310 µM) | 300 µg/mL (≈ 1310 µM) |  |  |  |  | 
5 | CCCCCCCCCCCCCCCC[C@@H]1OC(=O)C(C)=C1C(=O)O | 9.38 µg/mL (≈ 25.6 µM) | > 300 µg/mL | 9.38 µg/mL (≈ 25.6 µM) | 3 | 10% | 106% | 12% | 96%
6 | CCCCCCCCCCCCCCC[C@@H]1OC(=O)C(C)=C1C(=O)O | 9.38 µg/mL (≈ 26.6 µM) | 200 µg/mL (≈ 567 µM) | 18.75 µg/mL (≈ 53.2 µM) | 2 | 20% | 107% | 9.6% | 100%

Further lines, with some results ahead:

Row | MIC (Streptococcus gordonii [1]) | MIC (Streptococcus gordonii [3]) | SMILES | MBC=>99 (Streptococcus gordonii [2]) | Ratio (Streptococcus gordonii [4]) | mortality [5] | viability at 24 h [6] | mortality [7] | viability at 24 h [8]
7 | 150 µg/mL (≈ 559 µM) | 150 µg/mL (≈ 559 µM) | CCCCCCCCC[C@H]1OC(=O)C(C)=C1C(=O)O | >300 µg/mL |  |  |  |  | 
8 | 75 µg/mL (≈ 264 µM) | > 300 µg/mL | CCCCCCCCCCCCC[C@H]1OC(=O)C[C@H]1O | 150 µg/mL (≈ 527 µM) |  |  |  |  | 
9 | 4.69 µg/mL (≈ 14.5 µM) | 90 µg/mL (≈ 277 µM) | CCCCCCCCCCCCC[C@H]1OC(=O)C(C)=C1C(=O)O | 18.75 µg/mL (≈ 57.8 µM) |  |  |  |  | 
10 | 0.51 µg/mL | 0.41 µg/mL | C[C@H]1c2cccc(O)c2C(=O)C2=C(O)[C@]3(O)C(=O)C(C(N)=O)=C(O)[C@@H](N(C)C)[C@@H]3[C@@H](O)[C@@H]21.O [DOXYCYCLINE] | 32.8 µg/mL |  |  |  |  | 
11 | > 300 µg/mL | > 300 µg/mL | CCCCCCC[C@@H]1OC(=O)C(C)=C1C(=O)O | >300 µg/mL |  |  |  |  | 
12 | 75 µg/mL (≈ 315 µM) | > 300 µg/mL | C=C[C@H]1CC(=O)O[C@@H]1CCCCCCCCC | 150 µg/mL (≈ 629 µM) |  |  |  |  | 
13 | 150 µg/mL (≈ 713 µM) | 300 µg/mL (≈ 1430 µM) | CCCCCCCCC[C@@H]1C=CC(=O)O1 | 300 µg/mL (≈ 1430 µM) |  |  |  |  | 
14 | 4.69 µg/mL (≈ 14.5 µM) | 90 µg/mL (≈ 277 µM) | CCCCCCCCCCCCC[C@@H]1OC(=O)C(C)=C1C(=O)O | 18.75 µg/mL (≈ 57.8 µM) |  |  |  |  | 
